Screens deposited in PubChem by several laboratories.
An excerpt weighted towards active compounds, which were near 1.6% of everything screened.
TbHK1 inh – blocks Trypanosoma brucei hexokinase 1 activity; inhibition, % at 10 µM; 220,000 tested, 0.11% active; recombinant TbHK1, G6PDH-coupled NADH A340;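 active = inhibition of 50% or more in the single-dose primary screen; inactive = inhibition below 50%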
Yeast life ext – extends the lifespan of yeast; S. cerevisiae growth with nicotinamide, OD615; deaD strain in restrictive glucose medium; inhibition of the nicotinamide effect, % at 10 µM; 130,000 tested, 0.68% active; AID 775;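 active = inhibition above a set limit, placed 3 SD over the median of all compounds, cut at about 26% in these data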;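 also: 0% = nicotinamide-treated wells and 100% = cells grown without nicotinamide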
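Test system: DeaD-strain S. cerevisiae / Buffer or medium: restrictive glucose medium / Also added: nicotinamide 1.5 mM / Doses: one concentration, 10 µM, DMSO 0.25% / Schedule: 48 h at 30 °C / Signal: OD615 measurement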
RBBP9 inh – inhibitors of human serine hydrolase RBBP9; O75884; recombinant RBBP9, FP-Rh probe fluorescence polarization; inhibition, % at 7.94 µM; 220,000 tested, 0.2% active; AID 1515;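 active = inhibition above the campaign mean of all tested compounds plus 3 SD, cut at about 14% in these data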;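 also: plate controls were DMSO wells with RBBP9 for no effect and wells lacking RBBP9 protein for full effect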
Target sequence (O75884 whole entry, looked up): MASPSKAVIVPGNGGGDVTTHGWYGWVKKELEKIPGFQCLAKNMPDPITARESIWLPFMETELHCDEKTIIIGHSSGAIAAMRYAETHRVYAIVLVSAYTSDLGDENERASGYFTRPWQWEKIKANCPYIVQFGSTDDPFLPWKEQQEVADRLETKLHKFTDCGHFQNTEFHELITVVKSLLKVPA
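Measured by – fluorescence polarization · Test system – RBBP9 protein · Input – 2.5 µM RBBP9 dispensing solution, before mixing · Measure – percent inhibition from mP, scaled between DMSO and no-protein wells · Benchmarks – DMSO-treated enzyme wells and wells lacking RBBP9 · Times – preincubation 30 min plus labeling 45 min at 25 °C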
SDO1 yeast rescue – sdo1-depleted yeast growth rescue; S. cerevisiae sdo1-depleted JHY4D growth rescue, OD600 30 h; active compounds read high; pdr5 snq2 efflux-pump mutant strain; z-score at 10 µM; 140,000 tested, 0.21% active; AID 817;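 active = z-score above 3 at both the 24 hr and the 30 hr optical density reads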;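 also: z-score against mean and SD of all compound wells on the same plate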
Yeast growth inh – reduces growth of yeast BB579 in restrictive medium; S. cerevisiae BB579 growth, OD615, 48 h; inhibition, % at 10 µM; 140,000 tested, 0.51% active; AID 804;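 active = inhibition above a set limit, 3 SD over the mean compound inhibition, cut at about 44% in these data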
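controls = amphotericin B 10 µg/mL, positive | assay system = DeaD yeast strain BB579 | schedule = 48 h compound exposure at 30 °C after 4 h preincubation | detection = OD615 turbidity measurement | medium = restrictive CSMM-D medium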
NCF1 inh – blocks human p47phox regulatory protein of NADPH oxidases; p47phox/p22phox peptide binding, fluorescence polarization, 2 h; AID 1274; 220,000 tested, 0.53% active; inhibition, % at 24.7 µM;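 active = inhibition above about 30%, limit read from the data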;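 also: 0% = p47phox with labelled peptide and 100% = labelled peptide alone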
Target sequence (P14598 whole entry, looked up): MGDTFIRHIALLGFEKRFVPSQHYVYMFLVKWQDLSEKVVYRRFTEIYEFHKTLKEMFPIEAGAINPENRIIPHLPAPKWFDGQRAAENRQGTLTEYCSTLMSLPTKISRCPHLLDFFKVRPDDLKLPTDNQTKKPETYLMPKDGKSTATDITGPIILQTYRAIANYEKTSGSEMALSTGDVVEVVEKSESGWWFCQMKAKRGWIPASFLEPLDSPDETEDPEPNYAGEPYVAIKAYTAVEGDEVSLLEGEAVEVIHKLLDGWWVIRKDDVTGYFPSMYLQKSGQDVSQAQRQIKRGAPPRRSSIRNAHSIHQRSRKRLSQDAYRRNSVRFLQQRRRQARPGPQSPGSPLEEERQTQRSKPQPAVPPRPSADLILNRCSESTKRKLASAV
RBBP9 confirm – human RBBP9 inhibition, confirmation | shares compounds with RBBP9 inh | recombinant RBBP9, FP-Rh probe fluorescence polarization | inhibition, % at 7.94 µM | 410 tested, 36% active;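 active = inhibition above the hit cutoff derived for the primary screen, cut at about 15% in these data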;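 also: 0% = RBBP9 with DMSO and 100% = wells lacking RBBP9 protein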
* = called active by the depositor.

`O=C(N/N=C/c1ccc(O)c(O)c1O)/C(=C/c1ccc([N+](=O)[O-])cc1)NC(=O)c1ccccc1` gave TbHK1 inh -6, Yeast life ext -10, RBBP9 inh 18*, SDO1 yeast rescue 1.6, Yeast growth inh 9, NCF1 inh -10 and RBBP9 confirm 38*.
`COc1cccc(/C=N/NC(=S)NCc2ccco2)c1OC` gave TbHK1 inh -15, RBBP9 inh -8 and NCF1 inh -14.
`O=C(NCc1ccco1)C1CC(c2cccc([N+](=O)[O-])c2)=NO1` (stereo not drawn) gave TbHK1 inh -1, Yeast life ext -6, RBBP9 inh 17*, SDO1 yeast rescue -0.28, Yeast growth inh -16, NCF1 inh -3 and RBBP9 confirm 4.
Screening Nc1nc(-c2cccnc2)nn1C(=O)CCc1ccccc1 returned TbHK1 inh 8, RBBP9 inh 14* and RBBP9 confirm 6.
For CCOc1cc(C)c(C(C)C)cc1S(=O)(=O)n1cnc(C)c1 the results were TbHK1 inh -4, RBBP9 inh -7 and NCF1 inh 12.
`Cc1ccc(-c2noc(CCC(=O)NCCN3CCN(Cc4ccccc4)CC3)n2)cc1` gave TbHK1 inh 3, Yeast life ext -2, RBBP9 inh -2, SDO1 yeast rescue 0.77, Yeast growth inh -16 and NCF1 inh 5.
`COC(=O)c1cc(C#N)c(N(C)Cc2ccccc2)nc1C` gave TbHK1 inh -4, Yeast life ext -14, RBBP9 inh -5, SDO1 yeast rescue -1.8, Yeast growth inh -37 and NCF1 inh 8.
For CC(C)CC(=O)O/N=C1\C(=O)N(Cc2ccc(Cl)cc2)c2ccc([N+](=O)[O-])cc21 the results were TbHK1 inh -9, Yeast life ext 1, RBBP9 inh 24*, SDO1 yeast rescue -1.8, Yeast growth inh -26, NCF1 inh -10 and RBBP9 confirm 46*.
For O=C(O)C1Nc2c(O)cccc2C2C=CCC12 (stereo not drawn) the results were TbHK1 inh 6, Yeast life ext -5, RBBP9 inh 2, SDO1 yeast rescue 0.11, Yeast growth inh -37 and NCF1 inh 2.
`CC1(C)CC(=O)C2=C(C1)OC(N)=C(C#N)C2c1cccs1` (stereo not drawn) gave TbHK1 inh 0, RBBP9 inh -5 and NCF1 inh -11.
CNC(=S)Nc1cccc([N+](=O)[O-])c1 was read as TbHK1 inh 2, RBBP9 inh -2 and NCF1 inh -5.
Screening Cc1cccc(N/C=C(\[N+](=O)[O-])S(=O)(=O)c2ccccc2)c1C returned TbHK1 inh -3, RBBP9 inh -5 and NCF1 inh -6.
O=C(O)c1ccc(N/N=C/c2cn(Cc3ccccc3F)c3ccccc23)cc1 was read as TbHK1 inh -16, RBBP9 inh 17*, NCF1 inh -22 and RBBP9 confirm 11.
O=C(Nn1c(Cc2ccccc2)nc2ccccc2c1=O)c1c(O)c2cccc3c2n(c1=O)CCC3 was read as TbHK1 inh -11, RBBP9 inh -2 and NCF1 inh -14.
Cc1ccc(NC(=S)N/N=C2\CC(C)(C)Oc3ccc(O)cc32)cc1 was read as TbHK1 inh -10, Yeast life ext 1, RBBP9 inh 17*, SDO1 yeast rescue -0.56, Yeast growth inh -6, NCF1 inh -25 and RBBP9 confirm 11.
CC(=O)Nc1cccc(/C(C)=N/NC(=O)c2ccc(NS(=O)(=O)c3cccs3)cc2)c1 was read as TbHK1 inh -38, RBBP9 inh 19*, NCF1 inh -14 and RBBP9 confirm 7.
Nc1ncnc2c1ncn2CCN1CCCCC1 was read as TbHK1 inh 3, Yeast life ext -10, RBBP9 inh -10, SDO1 yeast rescue 0.28, Yeast growth inh -1 and NCF1 inh -6.
Screening CCN1C(c2ccccc2)=C(c2ccccc2)S/C1=C\C=C1/SC(=S)N(C)C1=O returned TbHK1 inh -7 and RBBP9 inh -17.
For COc1ccc(OC)c(NC(=O)c2ccc(CN3CCOCC3)cc2)c1 the results were TbHK1 inh 0, Yeast life ext -10, RBBP9 inh -3, SDO1 yeast rescue -0.73, Yeast growth inh -17 and NCF1 inh 2.
For COc1cc(CNC(=O)c2nc(Cn3nc(C)c(Br)c3C)no2)cc(OC)c1 the results were TbHK1 inh -5, RBBP9 inh -1 and NCF1 inh 6.
`Cc1ccsc1C=Nc1ccc(O)cc1` gave TbHK1 inh 3, Yeast life ext -2, RBBP9 inh 15*, SDO1 yeast rescue -0.22, Yeast growth inh -10, NCF1 inh 1 and RBBP9 confirm 13.
For COC(=O)c1cc(NC(=S)N2CCN(C(=O)C3CCCO3)CC2)cc(C(=O)OC)c1 (stereo not drawn) the results were TbHK1 inh -11, RBBP9 inh 21* and RBBP9 confirm 3.
For Oc1ccc(/C=N/NC(=S)Nc2cccnc2)c(O)c1O the results were TbHK1 inh 43, RBBP9 inh 42*, NCF1 inh -42 and RBBP9 confirm 52*.
`CC(C)c1ccccc1NC(=O)CNCCc1ccc(C(F)(F)F)cc1` gave TbHK1 inh -9, RBBP9 inh 17*, NCF1 inh -7 and RBBP9 confirm 4.
Screening O=C(CCn1cnnn1)Nc1ccccc1 returned TbHK1 inh -6, RBBP9 inh -2 and NCF1 inh -8.
For COc1ccc(OC)c(NC(=O)c2c(NC(=O)CCC(=O)O)sc3c2CCCCC3)c1 the results were TbHK1 inh -11, Yeast life ext -3, RBBP9 inh 21*, SDO1 yeast rescue 0.67, Yeast growth inh 1, NCF1 inh -3 and RBBP9 confirm 7.
`O=C(Oc1ccc(C(=S)N2CCC(O)CC2)cc1)c1ccc(Cl)cc1` gave TbHK1 inh 0, RBBP9 inh 20*, NCF1 inh -12 and RBBP9 confirm 29*.
For CC(NC(=O)c1cc(S(=O)(=O)N(C)C)ccc1N1CCCC1)C1CC2CCC1C2 (stereo not drawn) the results were TbHK1 inh -5, RBBP9 inh -6 and NCF1 inh 5.
`C/C(=N\NC(=O)CCc1ccccc1)C1C(=O)c2ccccc2C1=O` gave TbHK1 inh -17, RBBP9 inh -7 and NCF1 inh -7.
Screening Cc1ccc(C2C=NN(c3ccccc3)C2=O)cc1 (stereo not drawn) returned TbHK1 inh 1, RBBP9 inh -7 and NCF1 inh 3.
